The text below walks through data of publication PMC9065685 (Bioorganic Chemistry, 2022).

The term MBC denotes the lowest tested concentration that kills the bacteria rather than only halting them. One may read the MIC as the lowest concentration that inhibits growth of the organism.

Converted amounts (≈) assume the structure as drawn. “And” between values parts separate entries of the source, which are not always exact repeats. Equal entries are not always repeated.

One series deals with Escherichia coli. As to the kind of experiment: Disc diffusion antibacterial susceptibility test. The conditions noted are these: mean ± SD, triplicate, NI = No inhibition. In kind it is cell-based. The method, boiled down: (§1)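 Bacteria came from a university microbiology laboratory stock. Colonies were suspended in sterile 0.85% saline and matched to McFarland 0.5, then swabbed evenly onto Mueller-Hinton agar. 6 mm filter-paper discs carrying test compound were laid on the agar. Plates were incubated 18 h at 37 °C and inhibition zone diameters measured in mm. Three repeats, reported as mean ± SD.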
(In agar diffusion tests the substance spreads into inoculated agar from a disc or well.)

Another series deals with Salmonella typhi. Put plainly: Disc diffusion antibacterial susceptibility test. In kind it is cell-based. The settings on record: mean ± SD, triplicate, NI = No inhibition. The method, boiled down: as §1
A further series relates to Bacillus subtilis. As to the kind of experiment: Disc diffusion antibacterial susceptibility test. The conditions noted are these: 18 h at 37 °C, mean ± SD, triplicate, NI = No inhibition. The format is cell-based. The method, boiled down: as §1
A further series relates to Pseudomonas aeruginosa. As to the kind of experiment: Disc diffusion antibacterial susceptibility test. The format is cell-based. The conditions noted are these: mean ± SD, triplicate, NI = No inhibition. The method, boiled down:
as §1

The next series has as its system Aspergillus niger. Put plainly: Mycelial growth inhibition. The format is cell-based. The conditions noted are these: 5 days incubation, mean ± SD, triplicate, NI = No inhibition.
A further series has as its system Aspergillus flavus. As to the kind of experiment: Mycelial growth inhibition. The format is cell-based. The settings on record: 5 days incubation, mean ± SD, triplicate, NI = No inhibition.
Series [1] concerns tested strains (pathogenic bacteria). Put plainly: MIC and MBC by micro-broth dilution, over the tested strains. The format is cell-based. The settings on record: for MBC: read-out: MBC values against the tested organisms; for MIC: read-out: MIC values against the tested strains. The method, boiled down: (§2)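 Broth microdilution in Mueller-Hinton broth, using a two-fold test compound series over 0.125 to 128 µg/mL. Wells received 5 µL of inoculum at 10⁴–10⁵ CFU/mL, diluted from a 0.5 McFarland suspension. Each plate had growth (no compound) and sterility controls. After 24 h at 37 °C, 0.5% (w/v) triphenyl tetrazolium chloride was added for a further 24 h at 37 °C. Red colour indicated growth, and MIC/MBC were read visually.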
In general terms: Broth dilution looks for growth in wells or tubes with falling amounts of substance.

The next series deals with brine shrimps nauplii. Put plainly: Brine shrimp lethality assay. The settings on record: brine shrimp lethality bioassay, 24 h and 48 h. The format is in vivo. The method, boiled down:
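Test compound was dissolved in DMSO and made up to 5 ml with NaCl solution at four concentrations. Ten nauplii per vial, each concentration run three times; control vial held 10 nauplii in 5 ml seawater. Vials stood at room temperature for 24 h and 48 h. Survivors were counted under a magnifying glass, and average % mortality was calculated per concentration.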

For another series, the system named is B. subtilis. As to the kind of experiment: MIC and MBC by micro-broth dilution. The format is cell-based. The conditions noted are these: Bacillus subtilis. The method, boiled down: as §2

Take `CC[C@H]1OC(=O)[C@H](C)[C@@H](O[C@H]2C[C@@](C)(OC)[C@@H](O)[C@H](C)O2)[C@H](C)[C@@H](O[C@@H]2O[C@H](C)C[C@H](N(C)C)[C@H]2O)[C@](C)(O)C[C@@H](C)CN(C)[C@H](C)[C@@H](O)[C@]1(C)O` [Azithromycin, reference compound]: the “Diameter of inhibition zone, E. coli (-ve)” value in the series on Escherichia coli is “**17.25 ± 0.1 mm”. Further, in the series with Salmonella typhi, the “Diameter of inhibition zone, S. typhi (-ve)” value is given as “**18 ± 0.2 mm”. In the series with Bacillus subtilis, the “Diameter of inhibition zone, B. subtilis (+ve)” value is listed as 18.5 ± 0.3 mm. Moreover, the “Diameter of inhibition zone, P. aeruginosa (-ve)” value in the series on Pseudomonas aeruginosa is recorded as “**18.5 ± 0.3 mm”.

With `C[C@@H]1[C@H](O)[C@@H](C)/C=C/C=C/CC/C=C/C=C/C=C/C=C/C(O[C@H]2O[C@H](C)[C@@H](O)[C@H](N)[C@@H]2O)CC2O[C@](O)(CC(O)C(O)CCC(O)CC(O)CC(O)CC(=O)O[C@H]1C)CC(O)C2C(=O)O` (some centres unmarked) [Nystatin, reference compound], the “% inhibition of fungal mycelial growth in mm (20 μg/μL), Aspergillus niger” value (shortened to “% inhibition … Aspergillus niger”) in the series with Aspergillus niger is on record as “**65.4 ± 1.0%”. In addition, the “% inhibition of fungal mycelial growth in mm (20 μg/μL), Aspergillus. flavus” value (shortened to “% inhibition … Aspergillus. flavus”) in the series on Aspergillus flavus was “**64.1 ± 1.0%”.

For `CCCCCCCCCCCC(=O)OC[C@H]1O[C@@H](n2cc(C)c(=O)[nH]c2=O)C[C@@H]1O` [analog 2, 5́-O-(Lauroyl)thymidine], in the series with Aspergillus niger, the “% inhibition … Aspergillus niger” value was “*60.16 ± 1.2%”. Moreover, in series [1], the minimal bactericidal concentration (MBC) fell in the range of 8 to 16 µg/mL (≈ 18.8 to 37.7 µM) and the MIC lay in the range of 0.125 to 8 µg/mL (≈ 0.294 to 18.8 µM). Further, the “% death of brine shrimp (level of toxicity)” value with brine shrimps nauplii came out at 36.25%. In the series with Escherichia coli, the “Diameter of inhibition zone, E. coli (-ve)” value is “*13.00 ± 0.1 mm”. The “Diameter of inhibition zone, S. typhi (-ve)” value in the series with Salmonella typhi is listed as “*14.50 ± 0.3 mm”. In the series on B. subtilis, the minimum inhibitory concentration (MIC) worked out at 0.125 µg/mL (≈ 0.294 µM). Besides, the “% inhibition … Aspergillus. flavus” value with Aspergillus flavus is reported as “*82.76 ± 1.0%”. Also, the “Diameter of inhibition zone, P. aeruginosa (-ve)” value in the series on Pseudomonas aeruginosa is reported as “*12.75 ± 0.1 mm”.

Consider `CCCCCCCCCCCC(=O)OC[C@H]1O[C@@H](n2cc(C)c(=O)[nH]c2=O)C[C@@H]1OC(=O)c1ccc(C(C)(C)C)cc1` [analog 3, 3́-O-(4-t-Butylbenzoyl)-5́-O-(lauroyl)thymidine], for which, in the series on Aspergillus niger, the “% inhibition … Aspergillus niger” value is “*65.25 ± 1.1%”. For the same molecule, in [1], the MBC was in the range of 8 to 16 µg/mL (≈ 13.7 to 27.4 µM) and the MIC was in the range of 0.125 to 8 µg/mL (≈ 0.214 to 13.7 µM). Also, in the series with Salmonella typhi, the “Diameter of inhibition zone, S. typhi (-ve)” value amounted to 9.75 ± 0.2 mm. The “Diameter of inhibition zone, B. subtilis (+ve)” value in the series with Bacillus subtilis was 13.25 mm and 13.25 ± 0.2 mm. Moreover, the “% inhibition … Aspergillus. flavus” value with Aspergillus flavus is “*72.95 ± 1.0%”. Besides, the “Diameter of inhibition zone, P. aeruginosa (-ve)” value in the series with Pseudomonas aeruginosa is “*11.75 ± 0.4 mm”.

As for `CCCCCCCCCCCCCC(=O)O[C@H]1C[C@H](n2cc(C)c(=O)[nH]c2=O)O[C@@H]1COC(=O)CCCCCCCCCCC` [analog 4, 5́-O-Lauroyl-3́-O-(myristoyl)thymidine], in the series with Escherichia coli, the “Diameter of inhibition zone, E. coli (-ve)” value is given as “*12.5 ± 0.2 mm”. Further, the “Diameter of inhibition zone, B. subtilis (+ve)” value with Bacillus subtilis was 12.75 mm and 12.75 ± 0.1 mm.

On to `CCCCCCCCCCCCCCCC(=O)O[C@H]1C[C@H](n2cc(C)c(=O)[nH]c2=O)O[C@@H]1COC(=O)CCCCCCCCCCC` [analog 5, 5′-O-Lauroyl-3′-O-(palmitoyl)thymidine], for which, in the series on Aspergillus niger, the “% inhibition … Aspergillus niger” value came out at 57.62 ± 1.1%. Also, in the series on Escherichia coli, the “Diameter of inhibition zone, E. coli (-ve)” value was determined as 9.00 ± 0.2 mm. Also, the “Diameter of inhibition zone, S. typhi (-ve)” value in the series on Salmonella typhi is “*15.25 ± 0.2 mm”. Besides, the “Diameter of inhibition zone, B. subtilis (+ve)” value in the series on Bacillus subtilis is 14.50 mm and 14.5 ± 0.1 mm. Also, the “% inhibition … Aspergillus. flavus” value with Aspergillus flavus was “*81.55 ± 1.0%”. Also, the “Diameter of inhibition zone, P. aeruginosa (-ve)” value in the series on Pseudomonas aeruginosa is given as 8.50 ± 0.2 mm.

Turning to `CCCCCCCCCCCC(=O)OC[C@H]1O[C@@H](n2cc(C)c(=O)[nH]c2=O)C[C@@H]1OC(=O)c1ccc(Br)cc1` [analog 6, 3́-O-(4-Bromobenzoyl)-5́-O-(lauroyl)thymidine], in the series on brine shrimps nauplii, the “% death of brine shrimp (level of toxicity)” value worked out at 38.75%. In addition, the “Diameter of inhibition zone, S. typhi (-ve)” value with Salmonella typhi came to 9.5 ± 0.1 mm.
